pKd: −log10 of the molar value.
Columns and labels:
Format in all cases: binding
PTN = biological target: T1, PTN (Homo sapiens, UniProt P21246); assay: PRE control experiment with 4-hydroxy-TEMPO; conditions: under the condition of the PRE experiments
T1 sequence (P21246 33-168): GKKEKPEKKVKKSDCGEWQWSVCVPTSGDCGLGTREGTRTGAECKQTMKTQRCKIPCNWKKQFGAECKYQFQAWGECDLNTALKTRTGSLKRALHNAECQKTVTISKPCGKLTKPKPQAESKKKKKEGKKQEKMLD

wild type PTN = biological target: T2, wild type PTN (Homo sapiens, UniProt P21246); assay: Immobilized CSA and CSE ELISA of wild type PTN; conditions: immobilized native CS, biotinylated wild type PTN, Langmuir isotherm 1:1
T2 sequence (P21246 33-168): T1 sequence (P21246 33-168)
Summary of the method: (§1)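 Human PTN (wild type or residues 1–114) was expressed in E. coli Origami B (DE3), purified on a heparin column, and biotinylated by EDC coupling to amine-PEG-biotin (MES pH 5.5). CSA or CSE was EDC/NHS-crosslinked overnight to poly-L-lysine-coated amine plates, then blocked with 5% BSA for 1.5 h. PTN at 2.5–0.015 μg/ml, 1 h; streptavidin-HRP 1 h; TMB; HCl stop; A450. Kd by 1:1 Langmuir fit; ≥3 runs, triplicate points.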

[1] = biological target: T3, C-terminal truncated PTN (residues 1 to 114) (Homo sapiens, UniProt P21246); assay: Immobilized CSA and CSE ELISA of C-terminal truncated PTN; conditions: immobilized native CS, biotinylated truncated PTN (residues 1 to 114)
T3 sequence (P21246 33-146): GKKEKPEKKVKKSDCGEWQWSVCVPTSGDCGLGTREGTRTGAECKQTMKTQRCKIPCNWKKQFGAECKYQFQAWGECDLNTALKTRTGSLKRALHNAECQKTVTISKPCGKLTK
Summary of the method: as §1

| Compound | non-specific interactions between the TEMPO moiety and PTN (PTN) | Kd (wild type PTN) | Kd [1] | pKd (wild type PTN) |
| --- | --- | --- | --- | --- |
| CC1(C)CC(O)CC(C)(C)N1[O] [4-hydroxy-TEMPO] | no non-specific interactions | – | – | – |
| Chondroitin Sulfate E [CSE] | – | four to five | four to five | – |
| Chondroitin Sulfate A [CSA] | – | – | failed to bind | ~7.77 |

Source: article PMC6217956 (The FEBS journal, 2016)
